Test: Toxicity liver stage against HepG2, at 10uM
Format: cell-based
Parameters: test concentration 10 uM, cell line HepG2-A16-CD81EGFP
Settings: human, HepG2-A16-CD81EGFP cells; read-out: INHIBITION
Summary of the method: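 Uninfected HepG2-A16-CD81EGFP cells, 3 × 10^3 per well, 1536-well, plated on prespotted compound at 10 μM final, parasite-free screening media added to match infected plates; puromycin 10 μM positive, DMSO 0.5% negative; run in parallel with 48 h PbLuc assay at 37 °C, 5% CO2; viability by CellTiter-Glo luminescence, normalized to controls.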

Compound | cytotoxicity at 10 µM [%]
Cc1cnc2n(c1=O)C(CC(=O)NCc1cccnc1)CS2 (stereo not given) | 4.22
COc1ccc(CN2CCCCCC2c2cccs2)c(O)c1 (stereo not given) | 3.6
O=C(C1CCC1)N1CCN(Cc2ccsc2)[C@H]2CS(=O)(=O)C[C@H]21 | -12
Cc1noc(Cl)c1CCC(=O)N1CCN(Cc2ccncc2)CC1 | -14.2
CC(C)(C)OC(=O)NCC1CCCCN1Cc1ccccn1 (stereo not given) | -3.59
CC(C)CNC(=O)CNc1c(NCc2ccco2)c(=O)c1=O | -0.817
Cc1nc(C(=O)N2CCCCC2c2ccc(CN(C)C)cc2)c(C)o1 (stereo not given) | -2.32
Cc1noc(Cl)c1CCC(=O)N1CCc2sccc2C1 | 2.65
NC(=O)c1cnc2n1CCN(C(=O)c1ccc(Cn3cccc3)cc1)C2 | -1.5
Cc1cccc(C(=O)NCCNS(=O)(=O)c2cccs2)c1C | -0.642
CCOc1nc2cnccc2n(CC(=O)NCc2ccco2)c1=O | -8.84
O=C1CC2(CCN(C(=O)c3ccccn3)CC2)Oc2c(Cl)cc(Cl)cc21 | 1.73
CC(C)c1csc(C(=O)N(C)c2ccc(Br)cn2)n1 | 3.33
Cc1cccc(C2(C(=O)NCC3CCN(CC(F)(F)F)C3)CCC2)c1 (stereo not given) | -11.5
CC(=O)Nc1ccccc1Sc1nc(Br)nn1C | -1.05
CCn1cc(CN2CCCN(C(=O)CCCn3cncn3)CC2)cn1 | -12.5
CN1CCN(C(=O)C2(S(C)(=O)=O)CCCC2)Cc2ccccc21 | -4.96
Cc1ccc(CN2CCc3nnc(CN4CCCC4=O)n3CC2)o1 | -4.28
Cc1cccc(N2N=C(C(=O)NC(C)Cc3ccco3)CCC2=O)c1 (stereo not given) | -9.6
O=C(Cc1ccc(O)c(F)c1)N1CCC2(CCNCC2)CC1 | -7.43
CC(=O)Nc1ccc(C(=O)N(C)C(C)Cc2cc(C)ccn2)cn1 (stereo not given) | 1.32
CC(c1cc(F)ccc1F)N(C)Cc1nc2c(cnn2C)c(=O)[nH]1 (stereo not given) | -7.8
CCOC1COC2(CCN(CC3CCOCC3)CC2)C1 (stereo not given) | -97.6
COC(=O)c1cc(NC(=O)NCC2CCS(=O)(=O)C2)ccc1Cl (stereo not given) | 2.57
O=C(NCCN1CCC(c2cccs2)CC1)Nc1cccs1 | -20.6
CC(CNC1CCN(Cc2ccncc2)CC1)c1ccc(F)cc1F (stereo not given) | -9.73
Cc1cc(C)nc(CN(C)C(=O)c2cccc(CCC(C)(C)O)c2)c1 | -3.25
CCC(C)NC(=O)c1cccc(CNC(=O)CC(F)(F)F)c1 (stereo not given) | 6.99

Compound | cytotoxicity at 10 µM [%]
COCCn1nc(C(=O)N(C)Cc2ccc3ccccc3c2)ccc1=O | -131
c1ccc(CO[C@H]2CN(c3ncccn3)C[C@@]23CCCO3)cc1 | -6.11
CC(C)=CCN1C[C@@H]2CC[C@H]1CN(Cc1coc(C)n1)C2 | 1.25
OCCOc1cc(F)ccc1NCc1ccc(F)c(F)c1 | -6.38
COCCCNC(=O)Cn1nnc(-c2cc3ccccc3o2)n1 | 6.43
O=C1C[C@@H]2CC[C@H](CN1)N2C1CSCCSC1 | -2.26
c1cncc(OC[C@]23COC[C@H]2CN(C2CCOCC2)C3)c1 | 8.61
CCC(C)NC(=O)NCCC(=O)N1CCN(c2ccccn2)CC1 (stereo not given) | 4.22
CC(C)(C)OC(=O)N1CCN(C(=O)c2sccc2C2CC2)CC1 | 2.38
Cc1nc(C)c2c(n1)CCN(C(=O)CC1CC1)CC2 | 2.34
Fc1cnc(N2CCOCC3(CCCN(c4cnccn4)C3)C2)nc1 (stereo not given) | 10.6
Cc1noc(C)c1C(=O)NCc1cc[nH]n1 | 9.31
c1cncc(OC[C@]23COC[C@H]2CN(Cc2nccs2)C3)c1 | -1.43
CCc1cc(C(=O)N2CCCC(c3[nH]ncc3S(C)(=O)=O)C2)no1 (stereo not given) | -0.335
Cc1noc(C)c1CC(=O)N1CCN(Cc2cscn2)CC1 | -8.72
COc1ccc(C)cc1NC(=O)CNc1ccn(CC(N)=O)n1 | -8.28
CCN(CC1CCCO1)C(=O)Nc1ccc(F)cc1OC (stereo not given) | -8.98
CCC(C(=O)NCCc1coc(-c2ccc(C)cc2)n1)N(C)C (stereo not given) | -1.13
O=C(C1CC1)N1CCN2C[C@H](c3ccccc3)[C@@H](CO)[C@H]2C1 | 4.9
CN1C(=O)[C@@H]2CC[C@H]1CN(S(=O)(=O)c1ccc(Cl)cc1Cl)C2 | 1.47
CC(C)COCCC(=O)Nc1cc(-n2nnnc2C2CC2)ccc1F | 7.57
CCN1CCC(NC(=O)NC2CCOc3ccc(Br)cc32)CC1 (stereo not given) | -1.15
O=C(NCCc1cccnc1)C1CCCN(Cc2ccco2)C1 (stereo not given) | -3.98
CNC(=O)[C@H]1C[C@H]2CN(Cc3ccc(C)cc3)C[C@@H]1O2 | 1.82
Cn1cc(CN2CCCC3(CCN(c4cccnc4)C3=O)C2)cn1 (stereo not given) | -74.9
O=C(Nc1cnccn1)[C@@H]1CCO[C@@H]2CCN(Cc3ccsc3)C[C@@H]21 | -77.1
O=C(c1ccsc1)N1C[C@@H]2OCCN(CCN3CCCC3)[C@@H]2C1 | -73.7

Source: ChEMBL document CHEMBL4513216, “Probing the Open Global Health Chemical Diversity Library for Multistage-Active Starting Points for Next-Generation Antimalarials” (ACS Infect Dis, 2020)
